System: Fibroblast
Test: Multiplex assay against human fibroblast
Assay type: toxicity, cell-based
How it was run: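 With compound added, live cells were imaged on a CQ1 microscope at 37°C and 5% CO2; staining with Hoechst33342, BioTracker Green Microtubule Cytoskeleton Dye, MitoTracker Red and Annexin V Alexa Fluor 680 had been done at seeding. The CellPathfinder machine-learning gating scheme split cells into Hoechst high-intensity objects or normal cells, normal cells into healthy, pyknosed or fragmented nuclei, and pyknosed cells into mitotic or apoptotic. The tubulin, mitochondrial-mass and membrane-permeability phenotypes are per cents of healthy-nucleus cells.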

[1] = 12 h, 1 µM, compound concentration 1 uM, replicate 1
[2] = 12 h, 1 µM, compound concentration 1 uM, replicate 2
[3] = 12 h, 10 µM, compound concentration 10 uM, replicate 1
[4] = 12 h, 10 µM, compound concentration 10 uM, replicate 2
[5] = 24 h, 1 µM, compound concentration 1 uM, replicate 1
[6] = 24 h, 1 µM, compound concentration 1 uM, replicate 2
[7] = 24 h, 10 µM, compound concentration 10 uM, replicate 1
[8] = 24 h, 10 µM, compound concentration 10 uM, replicate 2
[9] = 48 h, 1 µM, compound concentration 1 uM, replicate 1
[10] = 48 h, 1 µM, compound concentration 1 uM, replicate 2
[11] = 48 h, 10 µM, compound concentration 10 uM, replicate 1
[12] = 48 h, 10 µM, compound concentration 10 uM, replicate 2

`CCc1nn2c(C)cc(C)nc2c1Cc1ccc(-c2nnc(C3CCNCC3)o2)cc1` was tested, and the “Population Apoptotic (%)” value [1] was 34%, the “Population Fragmented Nuclei (%)” value [1] was 17% and the “Population Healthy Nuclei (%)” value [1] was 63%. The “Population Hoechst High Intensity Objects (%)” value [1] was 2%, the “Population Membrane Permeable-Phenotype (%)” value [1] was 2% and the “Population Mitochondria Different-Phenotype (%)” value [1] was 5%. The “Population Mitotic Cells (%)” value [1] was 65%, the “Population Normal (%)” value [1] was 97% and the “Population Pyknosed Nuclei (%)” value [1] was 19%. For the same compound, the “Population Tubulin-Different-Phenotype (%)” value [1] was 35%, the “Total Cell Count” value [1] was 153 and the “Population Apoptotic (%)” value [2] was 45%. The “Population Fragmented Nuclei (%)” value [2] was 19%, the “Population Healthy Nuclei (%)” value [2] was 46% and the “Population Hoechst High Intensity Objects (%)” value [2] was 6%. For the same compound, the “Population Mitochondria Different-Phenotype (%)” value [2] was 13%, the “Population Mitotic Cells (%)” value [2] was 54% and the “Population Normal (%)” value [2] was 93%. For the same compound, the “Population Pyknosed Nuclei (%)” value [2] was 33%, the “Population Tubulin-Different-Phenotype (%)” value [2] was 62% and the “Total Cell Count” value [2] was 167. The “Population Apoptotic (%)” value [3] was 51%, the “Population Fragmented Nuclei (%)” value [3] was 19% and the “Population Healthy Nuclei (%)” value [3] was 62%. The “Population Hoechst High Intensity Objects (%)” value [3] was 5%, the “Population Membrane Permeable-Phenotype (%)” value [3] was 0% and the “Population Mitochondria Different-Phenotype (%)” value [3] was 19%. The “Population Mitotic Cells (%)” value [3] was 48%, the “Population Normal (%)” value [3] was 94% and the “Population Pyknosed Nuclei (%)” value [3] was 18%. For the same compound, the “Population Tubulin-Different-Phenotype (%)” value [3] was 72%, the “Total Cell Count” value [3] was 188 and the “Population Apoptotic (%)” value [4] was 14%. For the same compound, the “Population Fragmented Nuclei (%)” value [4] was 38%, the “Population Healthy Nuclei (%)” value [4] was 44% and the “Population Hoechst High Intensity Objects (%)” value [4] was 3%. The “Population Membrane Permeable-Phenotype (%)” value [4] was 5%, the “Population Mitochondria Different-Phenotype (%)” value [4] was 14% and the “Population Mitotic Cells (%)” value [4] was 85%. The “Population Normal (%)” value [4] was 96%, the “Population Pyknosed Nuclei (%)” value [4] was 17% and the “Population Tubulin-Different-Phenotype (%)” value [4] was 79%. The “Total Cell Count” value [4] was 162, the “Population Apoptotic (%)” value [5] was 52% and the “Population Fragmented Nuclei (%)” value [5] was 17%. The “Population Healthy Nuclei (%)” value [5] was 68%, the “Population Hoechst High Intensity Objects (%)” value [5] was 1% and the “Population Membrane Permeable-Phenotype (%)” value [5] was 0%. The “Population Mitochondria Different-Phenotype (%)” value [5] was 3%, the “Population Mitotic Cells (%)” value [5] was 47% and the “Population Normal (%)” value [5] was 98%. For the same compound, the “Population Pyknosed Nuclei (%)” value [5] was 13%, the “Population Tubulin-Different-Phenotype (%)” value [5] was 35% and the “Total Cell Count” value [5] was 153. The “Population Apoptotic (%)” value [6] was 56%, the “Population Fragmented Nuclei (%)” value [6] was 26% and the “Population Healthy Nuclei (%)” value [6] was 49%. The “Population Hoechst High Intensity Objects (%)” value [6] was 7%, the “Population Membrane Permeable-Phenotype (%)” value [6] was 6% and the “Population Mitochondria Different-Phenotype (%)” value [6] was 15%. The “Population Mitotic Cells (%)” value [6] was 43%, the “Population Normal (%)” value [6] was 92% and the “Population Pyknosed Nuclei (%)” value [6] was 23%. For the same compound, the “Population Tubulin-Different-Phenotype (%)” value [6] was 65%, the “Total Cell Count” value [6] was 177 and the “Population Apoptotic (%)” value [7] was 53%. The “Population Fragmented Nuclei (%)” value [7] was 17%, the “Population Healthy Nuclei (%)” value [7] was 64% and the “Population Hoechst High Intensity Objects (%)” value [7] was 9%. For the same compound, the “Population Membrane Permeable-Phenotype (%)” value [7] was 0%, the “Population Mitochondria Different-Phenotype (%)” value [7] was 22% and the “Population Mitotic Cells (%)” value [7] was 46%. For the same compound, the “Population Normal (%)” value [7] was 90%, the “Population Pyknosed Nuclei (%)” value [7] was 17% and the “Population Tubulin-Different-Phenotype (%)” value [7] was 79%. The “Total Cell Count” value [7] was 185, the “Population Apoptotic (%)” value [8] was 56% and the “Population Fragmented Nuclei (%)” value [8] was 40%. The “Population Healthy Nuclei (%)” value [8] was 42%, the “Population Hoechst High Intensity Objects (%)” value [8] was 3% and the “Population Membrane Permeable-Phenotype (%)” value [8] was 11%. The “Population Mitochondria Different-Phenotype (%)” value [8] was 16%, the “Population Mitotic Cells (%)” value [8] was 44% and the “Population Normal (%)” value [8] was 96%. For the same compound, the “Population Tubulin-Different-Phenotype (%)” value [8] was 80%, the “Total Cell Count” value [8] was 151 and the “Population Apoptotic (%)” value [9] was 76%. For the same compound, the “Population Fragmented Nuclei (%)” value [9] was 21%, the “Population Healthy Nuclei (%)” value [9] was 70% and the “Population Hoechst High Intensity Objects (%)” value [9] was 4%. For the same compound, the “Population Membrane Permeable-Phenotype (%)” value [9] was 1%, the “Population Mitochondria Different-Phenotype (%)” value [9] was 2% and the “Population Mitotic Cells (%)” value [9] was 23%. For the same compound, the “Population Normal (%)” value [9] was 95%, the “Population Pyknosed Nuclei (%)” value [9] was 7% and the “Population Tubulin-Different-Phenotype (%)” value [9] was 32%. For the same compound, the “Total Cell Count” value [9] was 172, the “Population Apoptotic (%)” value [10] was 62% and the “Population Fragmented Nuclei (%)” value [10] was 30%. For the same compound, the “Population Healthy Nuclei (%)” value [10] was 54%, the “Population Membrane Permeable-Phenotype (%)” value [10] was 3% and the “Population Mitochondria Different-Phenotype (%)” value [10] was 12%. The “Population Mitotic Cells (%)” value [10] was 37%, the “Population Pyknosed Nuclei (%)” value [10] was 14% and the “Population Tubulin-Different-Phenotype (%)” value [10] was 54%. The “Total Cell Count” value [10] was 168, the “Population Apoptotic (%)” value [11] was 84% and the “Population Fragmented Nuclei (%)” value [11] was 23%. The “Population Healthy Nuclei (%)” value [11] was 62%, the “Population Hoechst High Intensity Objects (%)” value [11] was 9% and the “Population Membrane Permeable-Phenotype (%)” value [11] was 0%. The “Population Mitochondria Different-Phenotype (%)” value [11] was 16%, the “Population Mitotic Cells (%)” value [11] was 15% and the “Population Normal (%)” value [11] was 90%. The “Population Pyknosed Nuclei (%)” value [11] was 13%, the “Population Tubulin-Different-Phenotype (%)” value [11] was 73% and the “Total Cell Count” value [11] was 208. For the same compound, the “Population Apoptotic (%)” value [12] was 54%, the “Population Fragmented Nuclei (%)” value [12] was 45% and the “Population Healthy Nuclei (%)” value [12] was 47%. The “Population Hoechst High Intensity Objects (%)” value [12] was 2%, the “Population Membrane Permeable-Phenotype (%)” value [12] was 2% and the “Population Mitochondria Different-Phenotype (%)” value [12] was 17%. The “Population Mitotic Cells (%)” value [12] was 45%, the “Population Normal (%)” value [12] was 97% and the “Population Pyknosed Nuclei (%)” value [12] was 7%. The “Population Tubulin-Different-Phenotype (%)” value [12] was 78% and the “Total Cell Count” value [12] was 161.

Reference: ChEMBL document CHEMBL5058577, “EUbOPEN Chemogenomics Library 2 (Multiplex)” (2022)
